ARFGAP1 inhibitor: inhibits rat ARF GTPase activating protein 1; Q62848; inhibition, % at 16.5 µM; 360,000 compounds, 0.26% hits; AID 651572; Arfgap1-stimulated ARF1 GTP hydrolysis, GDP FP detection;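 active means inhibition above a per-plate limit, mean inhibition of low control wells plus 3 SD, cut at about 25% in these data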
Target sequence (Q62848 1-136 limits assumed): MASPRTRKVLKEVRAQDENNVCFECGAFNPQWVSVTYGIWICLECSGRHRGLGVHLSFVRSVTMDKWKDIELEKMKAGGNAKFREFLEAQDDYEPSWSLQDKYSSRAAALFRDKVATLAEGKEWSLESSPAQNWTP
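Material: rat Arfgap1 GAP domain (His6, aa 1-136), purified enzyme. Also added: human ARF1(Δ1-17)-GTP substrate. Compound dosing: 16.5 µM single point, 1.26% DMSO. Timing: enzyme reaction 120 min at 25 °C after 20 min preincubation. Signal: GDP detection by fluorescence polarization. Read-out basis: percent inhibition of GAP-stimulated GDP formation, scaled between DMSO and no-Arfgap1 medians.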
ASAP1 GAP inh: inhibitors of human ASAP1 ArfGAP activity; Q9ULH1; ASAP1-stimulated ARF1 GTP hydrolysis, GDP FP detection; inhibition, % at 16.5 µM; 360,000 compounds, 0.19% hits; AID 624377; in the data active means inhibition above about 25%
A3G deaminase: blocks human APOBEC3G single-stranded DNA deamination; inhibition, % at 20 µM; recombinant A3G, ssDNA deamination FAM/TAMRA fluorescence; AID 493012; Q9HC16; 330,000 compounds, 0.28% hits;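 active means inhibition of at least 40% at 20 µM, with no more than 30% in the related APOBEC3A deaminase screen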
APOBEC3A inh: inhibitors of human APOBEC3A DNA deaminase; 330,000 compounds, 0.41% hits; inhibition, % at 20 µM; recombinant A3A, FAM/TAMRA ssDNA deamination fluorescence; P31941; AID 493011;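 active means at least 40% inhibition at 20 µM here, with at most 30% in a related deaminase screen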
Target sequence (P31941 whole entry, looked up): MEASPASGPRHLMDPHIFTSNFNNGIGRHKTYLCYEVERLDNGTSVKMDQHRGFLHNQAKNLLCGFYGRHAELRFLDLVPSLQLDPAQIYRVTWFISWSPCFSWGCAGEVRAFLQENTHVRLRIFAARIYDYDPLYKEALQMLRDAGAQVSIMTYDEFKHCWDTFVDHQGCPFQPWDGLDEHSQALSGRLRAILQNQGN
Mot1-301 SUMO: SUMOylation pathway inhibition by Mot1-301 growth rescue. S. cerevisiae Mot1-301 growth rescue, ATP luminescence, 38.5C; percent above DMSO median, 100 means doubled. 320,000 compounds, 1% hits. growth rescue, % at 18.8 µM. AID 2716;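 active means every valid replicate shows activation above 250% relative to neutral control wells; inactive means the rest, any valid replicate at or below 250%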
C2C12 statin: protects C2C12 myotubes from simvastatin toxicity | 330,000 compounds, 0.78% hits | ATP luminescence, 48 h; scaled: DMSO 0, geranylgeraniol control 100 | rescue of ATP level, % at 7.49 µM;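 active means mean ATP rescue above about 67%, or every replicate alone reaching that limit, limit read from the data, passing the limit was not always enough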;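 further: myotubes were challenged with 10 µM simvastatin during compound exposure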
Mot1 SUMO dose: SUMO pathway inhibitors in yeast Mot1-301 growth. shares compounds with Mot1-301 SUMO. S. cerevisiae Mot1-301 galactose growth, ATP luminescence, 24 h; -100 = growth of slx-deleted rescue strain. growth activity, percent, % at 42 µM. 2,300 tested, under 10 active;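 active means Signal drops as the depositor expects, and the fitted half-maximal dose is no more than ten times the top valid tested dose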;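 further: more negative values mean stronger growth rescue toward the control strain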
Each line names hits and unclear results; the compound was inactive in the other large screens (follow-up assays come after a bar, where shown). Hits are enriched below; roughly 2.1% of the tested compounds scored in any of these assays.

CCOC(=O)c1c(NC(=O)CCCC(=O)O)sc2c1CCC2	none (no result: C2C12 statin)
O=C(c1cc(-c2ccc(Cl)c(Cl)c2)on1)N1CCN(c2ccccc2)CC1	Mot1-301 SUMO active | Mot1 SUMO dose inactive
COCc1cc(=O)n2[nH]c(-c3ccsc3-n3c(C)ccc3C)cc2n1	none (no result: Mot1-301 SUMO)
CCCN1C[C@@H](C)[C@@H](OC)CN(C)C(=O)c2ccc(NC(=O)CC)cc2OC[C@@H]1C	none (no result: ARFGAP1 inhibitor, ASAP1 GAP inh, A3G deaminase, APOBEC3A inh, Mot1-301 SUMO)
COc1ccc(/C=C/C(=O)N2CCN(c3ccccc3)CC2)cc1S(=O)(=O)N1CCOCC1	none (no result: C2C12 statin)
CC(=O)NC(CC(C)C)C(=O)NC(CO)C(=O)NC(CCC(=O)O)C(=O)NC(C)C(=O)NC(CC(C)C)C(N)=O (stereo not given)	Mot1-301 SUMO 782.3 | Mot1 SUMO dose inactive
Cc1onc(-c2ccccc2)c1C(=O)OCC(=O)N(C)c1c(N)n(Cc2ccccc2)c(=O)[nH]c1=O	none
CCc1cc2c(NCCO)ncnc2s1	Mot1-301 SUMO active (no result: C2C12 statin) | Mot1 SUMO dose inactive
CC(C)(C)C(=O)N1CCN(c2ccnc3cc(Cl)ccc23)CC1	none
CCN(C(=O)COC(=O)c1c(-c2ccccc2)noc1C)c1c(N)n(Cc2ccccc2)c(=O)[nH]c1=O	Mot1-301 SUMO 413.4 | Mot1 SUMO dose inactive
C[C@@H]1CN([C@H](C)CO)S(=O)(=O)c2ccc(C#CC3CC3)cc2O[C@H]1CN(C)Cc1ccncc1	none (no result: ARFGAP1 inhibitor, ASAP1 GAP inh, A3G deaminase, APOBEC3A inh, Mot1-301 SUMO)
COc1ccc(/C=C/C(=O)N2CCC(C(N)=O)CC2)cc1S(=O)(=O)N1CCOCC1	Mot1-301 SUMO 714.3 | Mot1 SUMO dose inactive
COc1ccccc1-c1ccc([C@H]2[C@H](C#N)N(C(=O)C3CC3)[C@H]2CO)cc1	none (no result: ARFGAP1 inhibitor, ASAP1 GAP inh, A3G deaminase, APOBEC3A inh, Mot1-301 SUMO)
Cc1ccc(NC(=O)Cn2nc(C)c3ccccc3c2=O)cc1	Mot1-301 SUMO 368.7 | Mot1 SUMO dose inactive
CC(/C=N/n1c(COc2ccccc2)n[nH]c1=S)=C\c1ccco1	none (no result: C2C12 statin)
Cc1noc(C)c1NC(=O)N(C)C[C@@H]1Oc2ccc(NC(=O)Nc3cccc4ccccc34)cc2CC(=O)N([C@H](C)CO)C[C@@H]1C	none (no result: ARFGAP1 inhibitor, ASAP1 GAP inh, A3G deaminase, APOBEC3A inh, Mot1-301 SUMO)
COc1cc(S(=O)(=O)NC2CCCC2)c(OC)cc1C	Mot1-301 SUMO 435.0 (no result: C2C12 statin) | Mot1 SUMO dose inactive
Cc1ccc(/C=C/C(=O)OCC(=O)N(CC(C)C)c2c(N)n(Cc3ccccc3)c(=O)[nH]c2=O)o1	Mot1-301 SUMO 811.6 | Mot1 SUMO dose inactive
CN(C)CC/C=C1/c2cc(F)ccc2Sc2ccc(Cl)cc21	Mot1-301 SUMO 738.2 | Mot1 SUMO dose inactive
COC(=O)C[C@H]1C[C@@H]2c3cc(NC(=O)c4cccnc4)ccc3O[C@@H]2[C@H](CO)O1	none (no result: ARFGAP1 inhibitor, ASAP1 GAP inh, A3G deaminase, APOBEC3A inh, Mot1-301 SUMO)
COc1ccc2c(C(=O)CN3CC(C)OC(C)C3)c[nH]c2c1 (stereo not given)	Mot1-301 SUMO 389.6 | Mot1 SUMO dose inactive
CC1=C(C(=O)Nc2ccccc2)C(c2ccccc2[N+](=O)[O-])NC(=O)N1 (stereo not given)	Mot1-301 SUMO active | Mot1 SUMO dose inactive
COc1ccc(S(=O)(=O)Cc2ccc(C(=O)NCc3cccs3)o2)cc1	Mot1-301 SUMO 461.8 | Mot1 SUMO dose inactive
COc1ccc(NC(=S)Nc2ccc3nc(C)c(C)nc3c2)cc1	none
O=S(=O)(NCc1ccccc1)c1ccc(S(=O)(=O)N(Cc2ccccn2)Cc2ccco2)cc1	Mot1-301 SUMO 840.9 | Mot1 SUMO dose inactive
Cc1ccc(OCC(=O)NCCN2CCOCC2)cc1C	none (no result: C2C12 statin)
O=C(C1CCCN(S(=O)(=O)c2cnc[nH]2)C1)N1CCN(c2ccc(Cl)cc2)CC1 (stereo not given)	Mot1-301 SUMO 531.8 | Mot1 SUMO dose inactive
C[C@H](CO)N1C[C@H](C)[C@@H](CN(C)Cc2cccc(F)c2)OCc2ccccc2-c2ccccc2C1=O	none (no result: ARFGAP1 inhibitor, ASAP1 GAP inh, A3G deaminase, APOBEC3A inh, Mot1-301 SUMO)
NC(=O)CN1CCOCCN(CC(N)=O)CCOCC1	Mot1-301 SUMO 409.8 (no result: ARFGAP1 inhibitor, ASAP1 GAP inh, C2C12 statin) | Mot1 SUMO dose inactive
C[C@H]1CN([C@@H](C)CO)C(=O)Cc2cc(NC(=O)Nc3ccccc3)ccc2O[C@H]1CN(C)C(=O)Nc1ccc2c(c1)OCO2	none (no result: ARFGAP1 inhibitor, ASAP1 GAP inh, A3G deaminase, APOBEC3A inh, Mot1-301 SUMO)
O=S(=O)(c1cnc[nH]1)N1CCN(c2ccc(Cl)cc2)CC1	none
